This test has as its target Aldo-keto reductase family 1 member B1 (Sus scrofa, UniProt P80276). Kind of test: Inhibition of pig kidney aldose reductase (ALR2). An outline of the steps: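 Enzyme prepared from pig kidney and assayed in vitro following a previously published method. Inhibition read spectrophotometrically at 340 nm; IC50 values reported. Tolrestat served as positive control.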
Broadly, the IC50 is the point on the concentration scale where inhibition reaches its midpoint. A lower IC50 goes with greater potency in that assay. The compound `O=C(O)CCC(=O)NCCc1ccc(F)cc1` had an IC50 of 94 µM.
Then `O=C(O)/C=C/C(=O)NCc1ccccc1`, with 150 µM; and `COc1ccc(CCNC(=O)CCC(=O)O)cc1`, with 170 µM; and `O=C(O)CCCC(=O)NCCc1ccc(Br)cc1`, with 110 µM.
Then `CC(=O)NCCc1ccc(O)cc1`, with 160 µM; and `CCCCCCCCCC(=O)NCCc1ccc(O)cc1`, with 110 µM; and `COc1ccc(CCNC(=O)c2ccccc2C(=O)O)cc1`, with 177 µM.
Then `O=C(O)c1ccccc1C(=O)NCc1ccccc1`, with 180 µM.
In turn, `O=C(O)CCC(=O)NCc1ccccc1` had an IC50 of 141 µM.
`CCCCCCCCCCCC(=O)NCCc1ccc(O)cc1` yielded an IC50 of 110 µM.
The compound `O=C(NCCc1ccc(O)cc1)c1ccccc1` returned an IC50 of 160 µM.
In the case of `O=C(O)/C=C/C(=O)NCCc1ccc(F)cc1` it was 75 µM; in that of `O=C(O)/C=C/C(=O)NCCc1ccc(Br)cc1`, 99 µM.
Take `O=C(O)c1ccccc1C(=O)NCCc1ccc(Br)cc1`: the IC50 amounted to 81 µM.
Then `O=C(O)c1ccccc1C(=O)NCCc1ccccc1`, with 88 µM; and `O=C(O)/C=C/C(=O)NCCc1ccccc1`, with 73 µM; and `O=C(O)CCC(=O)NCCc1ccccc1`, with 78 µM.
Then `O=C(O)/C=C/C(=O)n1ccc2ccccc21`, with 37 µM; and `O=C(O)CCC(=O)Nc1ccccc1`, with 192 µM.
Then `O=C(O)CCC(=O)NCCc1ccc(Br)cc1`, with 94 µM.
As to `O=C(O)c1ccccc1C(=O)NCCc1ccc(Cl)cc1`, it took 203 µM to reach half-maximal inhibition (IC50).
As for `O=C(O)c1ccccc1C(=O)NCCc1ccc(O)cc1`, the IC50 is 340 µM.
In the case of `O=C(O)CCCC(=O)NCc1ccccc1`, half-maximal inhibition (IC50) required 133 µM.
In the case of `COc1cc(C(=O)NCCc2ccc(O)cc2)cc(OC)c1OC` it was 100 µM.
In the case of `O=C(O)CCCC(=O)NCCc1ccc(F)cc1` it was 76 µM; in that of `O=C(O)c1ccccc1C(=O)N1CCc2ccccc21`, 95 µM.
In the case of `O=C(O)CCC(=O)NCCc1ccc(O)cc1` it was 390 µM; in that of `O=C(O)/C=C/C(=O)NCCc1ccc(Cl)cc1`, 112 µM.
Turning to `O=C(O)c1ccccc1C(=O)n1ccc2ccccc21`, half-maximal inhibition (IC50) was put at 30 µM.
Then `O=C(O)c1ccccc1C(=O)NCCc1ccc(F)cc1`, with 88 µM.
In the case of `O=C(O)CCC(=O)NCCc1ccc(Cl)cc1` it was 99 µM; in that of `O=C(O)CCCC(=O)NCCc1ccc(Cl)cc1`, 154 µM.
Then `COc1ccc(CCNC(=O)/C=C/C(=O)O)cc1`, with 155 µM; and `O=C(O)CCCC(=O)NCCc1ccccc1`, with 104 µM; and `O=C(O)/C=C/C(=O)NCCc1ccc(O)cc1`, with 80 µM.
Regarding `O=C(O)/C=C/C(=O)Nc1ccccc1`, the IC50 amounted to 182 µM.
Compound `O=C(O)CCC(=O)n1ccc2c(O)cccc21` showed an IC50 of 7.4 µM.
In the case of `O=C(O)/C=C/C(=O)N1CCc2ccccc21` it was 40 µM; in that of `CCCCCCCCCCCCCCCC(=O)NCCc1ccc(O)cc1`, 150 µM; in that of `COc1ccc(CCNC(=O)CCCC(=O)O)cc1`, 185 µM.
Then `O=C(O)CCCC(=O)Nc1ccccc1`, with 440 µM.
Then `O=C(O)CCC(=O)n1ccc2ccccc21`, with 24 µM; and `O=C(O)CCC(=O)N1CCc2ccccc21`, with 102 µM.
`CCCCC(=O)NCCc1ccc(O)cc1` yielded an IC50 of 130 µM.
Then `CCCCCCCC(=O)NCCc1ccc(O)cc1`, with 120 µM; and `CCC(C)C(=O)NCCc1ccc(O)cc1` (stereo not drawn), with 1800 µM.
In the case of `O=C(O)c1ccccc1C(=O)Nc1ccccc1` it was 227 µM; in that of `COc1ccc2c(C(=S)N(C)CC(=O)O)cccc2c1C(F)(F)F` [TOLRESTAT], 16 µM.
